Test results taken from ChEMBL document CHEMBL5058577, “EUbOPEN Chemogenomics Library 2 (Multiplex)” (2022).

Test system: HEK-293T
Experiment: Multiplex assay against HEK293T
Format: toxicity, cell-based
Conditions: human
In short: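 Values for tubulin, mitochondrial-mass and membrane-permeability phenotypes are per cents of cells with healthy nuclei. These cells were identified by CellPathfinder machine-learning gating of live cells that had been stained at seeding with Hoechst33342, BioTracker Green Microtubule Cytoskeleton Dye, MitoTracker Red and Annexin V Alexa Fluor 680 and imaged on a CQ1 microscope at 37°C and 5% CO2 after compound addition. The gating first set Hoechst high-intensity objects apart from normal cells, then split normal cells into healthy, pyknosed or fragmented nuclei, and pyknosed cells into mitotic or apoptotic.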

[1] = 12 h, 1 µM, compound concentration 1 uM, replicate 1
[2] = 12 h, 1 µM, compound concentration 1 uM, replicate 2
[3] = 12 h, 10 µM, compound concentration 10 uM, replicate 1
[4] = 12 h, 10 µM, compound concentration 10 uM, replicate 2
[5] = 24 h, 1 µM, compound concentration 1 uM, replicate 1
[6] = 24 h, 1 µM, compound concentration 1 uM, replicate 2
[7] = 24 h, 10 µM, compound concentration 10 uM, replicate 1
[8] = 24 h, 10 µM, compound concentration 10 uM, replicate 2
[9] = 48 h, 1 µM, compound concentration 1 uM, replicate 1
[10] = 48 h, 1 µM, compound concentration 1 uM, replicate 2
[11] = 48 h, 10 µM, compound concentration 10 uM, replicate 1
[12] = 48 h, 10 µM, compound concentration 10 uM, replicate 2

Q: Which results are given for `O=S(=O)(c1ccccc1)c1cnc2c(N3CCNCC3)cccc2c1` [INTEPIRDINE]?
A: Population Apoptotic (%) [1]: 40%; Population Fragmented Nuclei (%) [1]: 7%; Population Healthy Nuclei (%) [1]: 80%; Population Hoechst High Intensity Objects (%) [1]: 7%; Population Membrane Permeable-Phenotype (%) [1]: 0%; Population Mitochondria Different-Phenotype (%) [1]: 54%; Population Mitotic Cells (%) [1]: 60%; Population Normal (%) [1]: 92%; Population Pyknosed Nuclei (%) [1]: 12%; Population Tubulin-Different-Phenotype (%) [1]: 43%; Total Cell Count [1]: 403; Population Apoptotic (%) [2]: 50%; Population Healthy Nuclei (%) [2]: 74%; Population Hoechst High Intensity Objects (%) [2]: 10%; Population Mitochondria Different-Phenotype (%) [2]: 69%; Population Mitotic Cells (%) [2]: 50%; Population Normal (%) [2]: 89%; Population Pyknosed Nuclei (%) [2]: 17%; Population Tubulin-Different-Phenotype (%) [2]: 23%; Total Cell Count [2]: 336; Population Apoptotic (%) [3]: 51%; Population Fragmented Nuclei (%) [3]: 8%; Population Healthy Nuclei (%) [3]: 72%; Population Hoechst High Intensity Objects (%) [3]: 10%; Population Membrane Permeable-Phenotype (%) [3]: 0%; Population Mitochondria Different-Phenotype (%) [3]: 70%; Population Mitotic Cells (%) [3]: 48%; Population Normal (%) [3]: 89%; Population Pyknosed Nuclei (%) [3]: 18%; Population Tubulin-Different-Phenotype (%) [3]: 58%; Total Cell Count [3]: 326; Population Apoptotic (%) [4]: 46%; Population Fragmented Nuclei (%) [4]: 4%; Population Healthy Nuclei (%) [4]: 79%; Population Hoechst High Intensity Objects (%) [4]: 7%; Population Mitochondria Different-Phenotype (%) [4]: 76%; Population Mitotic Cells (%) [4]: 53%; Population Normal (%) [4]: 92%; Population Pyknosed Nuclei (%) [4]: 15%; Population Tubulin-Different-Phenotype (%) [4]: 50%; Total Cell Count [4]: 349; Population Apoptotic (%) [5]: 28%; Population Fragmented Nuclei (%) [5]: 6%; Population Healthy Nuclei (%) [5]: 80%; Population Hoechst High Intensity Objects (%) [5]: 5%; Population Membrane Permeable-Phenotype (%) [5]: 0%; Population Mitochondria Different-Phenotype (%) [5]: 35%; Population Mitotic Cells (%) [5]: 71%; Population Normal (%) [5]: 94%; Population Pyknosed Nuclei (%) [5]: 12%; Population Tubulin-Different-Phenotype (%) [5]: 26%; Total Cell Count [5]: 530; Population Apoptotic (%) [6]: 58%; Population Fragmented Nuclei (%) [6]: 7%; Population Healthy Nuclei (%) [6]: 85%; Population Mitochondria Different-Phenotype (%) [6]: 43%; Population Mitotic Cells (%) [6]: 41%; Population Pyknosed Nuclei (%) [6]: 7%; Population Tubulin-Different-Phenotype (%) [6]: 14%; Total Cell Count [6]: 416; Population Apoptotic (%) [7]: 52%; Population Fragmented Nuclei (%) [7]: 11%; Population Healthy Nuclei (%) [7]: 75%; Population Hoechst High Intensity Objects (%) [7]: 6%; Population Membrane Permeable-Phenotype (%) [7]: 0%; Population Mitochondria Different-Phenotype (%) [7]: 50%; Population Mitotic Cells (%) [7]: 47%; Population Normal (%) [7]: 93%; Population Pyknosed Nuclei (%) [7]: 12%; Population Tubulin-Different-Phenotype (%) [7]: 33%; Total Cell Count [7]: 439; Population Apoptotic (%) [8]: 51%; Population Fragmented Nuclei (%) [8]: 9%; Population Healthy Nuclei (%) [8]: 82%; Population Hoechst High Intensity Objects (%) [8]: 4%; Population Mitochondria Different-Phenotype (%) [8]: 61%; Population Mitotic Cells (%) [8]: 48%; Population Normal (%) [8]: 95%; Population Pyknosed Nuclei (%) [8]: 8%; Population Tubulin-Different-Phenotype (%) [8]: 42%; Total Cell Count [8]: 458; Population Apoptotic (%) [9]: 17%; Population Fragmented Nuclei (%) [9]: 12%; Population Healthy Nuclei (%) [9]: 80%; Population Hoechst High Intensity Objects (%) [9]: 4%; Population Membrane Permeable-Phenotype (%) [9]: 1%; Population Mitochondria Different-Phenotype (%) [9]: 25%; Population Mitotic Cells (%) [9]: 82%; Population Normal (%) [9]: 95%; Population Pyknosed Nuclei (%) [9]: 7%; Population Tubulin-Different-Phenotype (%) [9]: 16%; Total Cell Count [9]: 866; Population Apoptotic (%) [10]: 25%; Population Fragmented Nuclei (%) [10]: 13%; Population Healthy Nuclei (%) [10]: 79%; Population Hoechst High Intensity Objects (%) [10]: 3%; Population Membrane Permeable-Phenotype (%) [10]: 0%; Population Mitochondria Different-Phenotype (%) [10]: 26%; Population Mitotic Cells (%) [10]: 75%; Population Normal (%) [10]: 96%; Population Pyknosed Nuclei (%) [10]: 6%; Population Tubulin-Different-Phenotype (%) [10]: 12%; Total Cell Count [10]: 641; Population Apoptotic (%) [11]: 40%; Population Fragmented Nuclei (%) [11]: 14%; Population Healthy Nuclei (%) [11]: 75%; Population Hoechst High Intensity Objects (%) [11]: 4%; Population Membrane Permeable-Phenotype (%) [11]: 0%; Population Mitochondria Different-Phenotype (%) [11]: 45%; Population Mitotic Cells (%) [11]: 59%; Population Normal (%) [11]: 95%; Population Pyknosed Nuclei (%) [11]: 10%; Population Tubulin-Different-Phenotype (%) [11]: 30%; Total Cell Count [11]: 606; Population Apoptotic (%) [12]: 18%; Population Fragmented Nuclei (%) [12]: 11%; Population Healthy Nuclei (%) [12]: 82%; Population Mitochondria Different-Phenotype (%) [12]: 38%; Population Mitotic Cells (%) [12]: 81%; Population Pyknosed Nuclei (%) [12]: 5%; Population Tubulin-Different-Phenotype (%) [12]: 27%; Total Cell Count [12]: 673
